{
  "source": "paper PMC3313684",
  "about": "(Journal of Natural Products, 2012)",
  "key": {"Neisseria gonorrhoeae [1]": {"test_system": "Neisseria gonorrhoeae", "test": "Antimicrobial susceptibility, Neisseria gonorrhoeae", "assay_type": "cell-based", "details": "for MIC Neisseria gonorrhoeae: broth microdilution; for MIC: Neisseria gonorrhoeae, read-out: MIC Neisseria gonorrhoeae", "method_in_brief": "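Neisseria gonorrhoeae ATCC 49226 tested by broth microdilution following standard bacterial dilution guidelines. MIC taken as the lowest concentration inhibiting all visible growth (optically clear). Assays repeated on separate days.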"}, "tubulin": {"test_system": "tubulin", "test": "Inhibition of [3H]colchicine binding to tubulin", "details": "10 μM compound, 1.0 μM tubulin, 5.0 μM [3H]colchicine"}, "KAT-4 cells": {"test_system": "KAT-4 cells", "test": "Anaplastic thyroid carcinoma cell line inhibition, KAT-4", "assay_type": "cell-based, human", "details": "for GI50: Homo sapiens, KAT-4, read-out: KAT-4 GI50", "method_in_brief": "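Growth inhibition by the NCI sulforhodamine B method. Cells were plated in RPMI1640 with 5% fetal bovine serum and grown 24 h. Serial dilutions of test compound were then added for 48 h. Plates were fixed with trichloroacetic acid, stained with sulforhodamine B and read by plate reader. GI50 is the concentration giving a 50% drop in net protein increase, calculated from optical density data.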"}, "Micrococcus luteus [2]": {"test_system": "Micrococcus luteus", "test": "Antimicrobial susceptibility, Micrococcus luteus", "assay_type": "cell-based", "details": "read-out: MIC Micrococcus luteus", "method_in_brief": "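Broth microdilution susceptibility to an established standard for aerobic bacteria, strain Presque Isle 456. Test compound was reconstituted in a small volume of sterile DMSO and diluted in medium just before the assay. MIC was the lowest concentration that stopped all visible growth (optically clear). Assays were repeated on separate days.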"}, "[3]": {"test_system": "human umbilical vein endothelial cells (HUVEC)", "test": "HUVEC Matrigel cord formation assay", "assay_type": "cell-based", "details": "0.001 μg/mL, 24 h"}, "SW1736 cells": {"test_system": "SW1736 cells", "test": "Anaplastic thyroid carcinoma cell line inhibition, SW1736", "assay_type": "cell-based, human"}, "Micrococcus luteus [4]": {"test_system": "Micrococcus luteus", "details": "previously shown; cited from earlier work"}, "Neisseria gonorrhoeae [5]": {"test_system": "Neisseria gonorrhoeae", "details": "previously shown; cited from earlier work"}},
  "note": "Like-named read-outs stand apart in the source and are kept apart here.",
  "data": [
    {"compound": "Morpholine 3-Iodo-4,4′,5-trimethoxy-Z-stilbene 3′-O-phosphate [11d]", "values": [
      {"measurement": "MIC Neisseria gonorrhoeae", "setting": "Neisseria gonorrhoeae [1]", "value": "16 to 32", "unit": "mg/L"}
    ]},
    {"compound": "COc1ccc(/C=C\\c2cc(I)c(OC)c(I)c2)cc1OP(=O)([O-])[O-].[Li+].[Li+]", "note": "[12c, Lithium 3,5-Diiodo-4,4′-dimethoxy-Z-stilbene 3′-O-phosphate]", "values": [
      {"measurement": "MIC", "setting": "Neisseria gonorrhoeae [1]", "value": "0.5 to 2", "unit": "mg/L"}
    ]},
    {"compound": "COc1ccc(/C=C\\c2cc(I)c(OC)c(I)c2)cc1O", "note": "[9c, 3,5-Diiodo-4,4′-dimethoxy-3′-hydroxy-Z-stilbene]", "values": [
      {"measurement": "inhibition of colchicine binding to tubulin, % inhibition ± SD", "setting": "tubulin", "value": "100 ± 0.3", "unit": "%"},
      {"measurement": "GI50", "setting": "KAT-4 cells", "value": "0.039 to 0.063", "unit": "mg/L"},
      {"measurement": "MIC", "setting": "Micrococcus luteus [2]", "value": "4 to 16", "unit": "mg/L"},
      {"measurement": "cord lengths and junction numbers", "setting": "[3]", "value": "markedly reduced"},
      {"measurement": "times less active against the SW1736 line than against KAT-4", "setting": "SW1736 cells", "value": 100, "unit": "×"}
    ]},
    {"compound": "COc1ccc(/C=C\\c2cc(I)c(OC)c(OC)c2)cc1O", "note": "[9a, 3-Iodo-4,4′,5-trimethoxy-3′-hydroxy-Z-stilbene]", "values": [
      {"measurement": "inhibition of colchicine binding to tubulin, % inhibition ± SD", "setting": "tubulin", "value": "100 ± 0.8", "unit": "%"},
      {"measurement": "MIC", "setting": "Micrococcus luteus [2]", "value": "2 to 4", "unit": "mg/L"},
      {"measurement": "cord lengths and junction numbers", "setting": "[3]", "value": "markedly reduced"},
      {"measurement": "times less active against the SW1736 line than against KAT-4", "setting": "SW1736 cells", "value": 100, "unit": "×"}
    ]},
    {"compound": "Glycine-OMe 3,5-Diiodo-4,4′-dimethoxy-Z-stilbene 3′-O-phosphate [12f]", "values": [
      {"measurement": "MIC Neisseria gonorrhoeae", "setting": "Neisseria gonorrhoeae [1]", "value": "<0.5 to 1", "unit": "mg/L"}
    ]},
    {"compound": "COc1ccc(/C=C\\c2cc(I)c(OC)c(OC)c2)cc1OP(=O)([O-])[O-].[K+].[K+]", "note": "[11a, Potassium 3-Iodo-4,4′,5-trimethoxy-Z-stilbene 3′-O-phosphate]", "values": [
      {"measurement": "GI50", "setting": "KAT-4 cells", "value": "0.37 to 0.43", "unit": "mg/L"}
    ]},
    {"compound": "COc1ccc(/C=C\\c2cc(I)c(OC)c(I)c2)cc1OP(=O)([O-])[O-].[Na+].[Na+]", "note": "[12b, Sodium 3,5-Diiodo-4,4′-dimethoxy-Z-stilbene 3′-O-phosphate]", "values": [
      {"measurement": "MIC", "setting": "Neisseria gonorrhoeae [1]", "value": "32 to 64", "unit": "mg/L"}
    ]},
    {"compound": "Piperdine 3,5-Diiodo-4,4′-dimethoxy-Z-stilbene 3′-O-phosphate [12e]", "values": [
      {"measurement": "MIC Neisseria gonorrhoeae", "setting": "Neisseria gonorrhoeae [1]", "value": "< 0.5", "unit": "mg/L"}
    ]},
    {"compound": "C1COCCN1.COc1ccc(/C=C\\c2cc(I)c(OC)c(I)c2)cc1OP(=O)(O)O", "note": "[12d, Morpholine 3,5-Diiodo-4,4′-dimethoxy-Z-stilbene 3′-O-phosphate]", "values": [
      {"measurement": "MIC Neisseria gonorrhoeae", "setting": "Neisseria gonorrhoeae [1]", "value": "< 0.5", "unit": "mg/L"}
    ]},
    {"compound": "COc1ccc(/C=C\\c2cc(I)c(OC)c(I)c2)cc1OP(=O)([O-])[O-].[K+].[K+]", "note": "[12a, Potassium 3,5-Diiodo-4,4′dimethoxy-Z-stilbene 3′-O-phosphate]", "values": [
      {"measurement": "GI50", "setting": "KAT-4 cells", "value": "0.38 to 0.44", "unit": "mg/L"},
      {"measurement": "times less inhibitory than the phenols 9a and 9c", "setting": "KAT-4 cells; KAT-4", "value": 10, "unit": "×"},
      {"measurement": "MIC", "setting": "Neisseria gonorrhoeae [1]", "value": "0.5 to 4", "unit": "mg/L"}
    ]},
    {"compound": "Tris 3-Iodo-4,4′,5-trimethoxy-Z-stilbene 3′-O-phosphate [11h]", "values": [
      {"measurement": "MIC Neisseria gonorrhoeae", "setting": "Neisseria gonorrhoeae [1]", "value": "32 to 64", "unit": "mg/L"}
    ]},
    {"compound": "COc1ccc(/C=C\\c2cc(OC)c(OC)c(OC)c2)cc1O", "note": "[1a, combretastatin A-4]", "values": [
      {"measurement": "MIC Micrococcus luteus", "setting": "Micrococcus luteus [4]", "value": "25-100 μg/disk"},
      {"measurement": "MIC Neisseria gonorrhoeae", "setting": "Neisseria gonorrhoeae [5]", "value": "25-100 μg/disk"}
    ]},
    {"compound": "Tris 3,5-Diiodo-4,4′dimethoxy-Z-stilbene 3′-O-phosphate [12h]", "values": [
      {"measurement": "MIC Neisseria gonorrhoeae", "setting": "Neisseria gonorrhoeae [1]", "value": "<0.5 to 2", "unit": "mg/L"}
    ]},
    {"compound": "Tryptophan-OMe 3,5-Diiodo-4,4′-dimethoxy-Z-stilbene 3′-O-phosphate [12g]", "values": [
      {"measurement": "MIC Neisseria gonorrhoeae", "setting": "Neisseria gonorrhoeae [1]", "value": "< 0.5", "unit": "mg/L"}
    ]},
    {"compound": "Tryptophan-OMe 3-Iodo-4,4′,5-trimethoxy-Z-stilbene 3′-O-phosphate [11g]", "values": [
      {"measurement": "MIC Neisseria gonorrhoeae", "setting": "Neisseria gonorrhoeae [1]", "value": "4 to 8", "unit": "mg/L"}
    ]},
    {"compound": "COc1ccc(/C=C\\c2cc(OC)c(OC)c(OC)c2)cc1OP(=O)([O-])[O-].[Na+].[Na+]", "note": "[1b, fosbretabulin]", "values": [
      {"measurement": "MIC Micrococcus luteus", "setting": "Micrococcus luteus [4]", "value": "25-100 μg/disk"},
      {"measurement": "MIC Neisseria gonorrhoeae", "setting": "Neisseria gonorrhoeae [5]", "value": "25-100 μg/disk"}
    ]}
  ]
}
